In ChEMBL document CHEMBL5335790, “Design, synthesis and biological evaluation of novel 2,4-thiazolidinedione derivatives able to target the human BAG3 protein” (Eur J Med Chem, 2023) one finds GI50, Activity and inhibition data, which are given here for one molecule.

Active and inactive are the calls of the source. No cut-off for these calls is given here.

The nature of series [1]: Cytotoxicity against PHA stimulated human PBMC cells assessed as cell growth inhibition incubated for 72 hrs by MTT assay. In kind it is toxicity, cell-based. For orientation: Tetrazolium assays rely on reduction of a dye to a coloured formazan, in cell work by metabolically active cells.
Series [2] concerns HD-MB03. Put plainly: Induction of autophagy in human HD-MB03 cells assessed as autophagic vacuole formation in presence of chloroquine at 20 uM incubated for 24 hrs by bright field imaging analysis. It counts as functional, cell-based.
Series [3] deals with HD-MB03. Put plainly: Sensitization of chemotherapy induced cytotoxicity against human HD-MB03 cells assessed as inhibition of cell growth at 1.25 uM incubated for 72 hrs in presence of 0.12 unit of vincristine, etoposide, cisplatin, cyclophosphamide by resazurin dye based analysis (reference value: 51.43 +/- 1.17%). In kind it is functional. Background: Resazurin is reduced to fluorescent resorufin, in cell work by metabolically active cells.

For series [4], the system named is HD-MB03. Put plainly: Sensitization of chemotherapy induced cytotoxicity against human HD-MB03 cells assessed as inhibition of cell growth at 2.5 uM incubated for 72 hrs in presence of 1 unit of vincristine, etoposide, cisplatin, cyclophosphamide by resazurin dye based analysis (reference value: 91.53 +/- 1.15%). It counts as functional.
Series [5] deals with HD-MB03. Put plainly: Sensitization of chemotherapy induced cytotoxicity against human HD-MB03 cells assessed as inhibition of cell growth at 10 uM incubated for 72 hrs in presence of 2 unit of vincristine, etoposide, cisplatin, cyclophosphamide by resazurin dye based analysis (reference value: 97.7 +/- 1.3%). It counts as functional.
In series [6] the test system is HD-MB03. Put plainly: Sensitization of chemotherapy induced cytotoxicity against human HD-MB03 cells assessed as inhibition of cell growth at 20 uM incubated for 72 hrs in presence of 0.12 unit of vincristine, etoposide, cisplatin, cyclophosphamide by resazurin dye based analysis (reference value: 51.43 +/- 1.17%). In kind it is functional.
Series [7] concerns HD-MB03. Put plainly: Sensitization of chemotherapy induced cytotoxicity against human HD-MB03 cells assessed as inhibition of cell growth at 20 uM incubated for 72 hrs in presence of 1 unit of vincristine, etoposide, cisplatin, cyclophosphamide by resazurin dye based analysis (reference value: 91.53 +/- 1.15%). In kind it is functional.
The subject of series [8] is HD-MB03. Put plainly: Sensitization of chemotherapy induced cytotoxicity against human HD-MB03 cells assessed as inhibition of cell growth at 20 uM incubated for 72 hrs in presence of 2 unit of vincristine, etoposide, cisplatin, cyclophosphamide by resazurin dye based analysis (reference value: 97.7 +/- 1.3%). It counts as functional.
The subject of series [9] is HD-MB03. Put plainly: Cytotoxicity against human HD-MB03 cells assessed as inhibition of cell growth at 1.25 uM incubated for 72 hrs by resazurin dye based analysis relative to control. In kind it is functional. The method in brief: (§1)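 Resazurin viability in HD-MB03 cells, 2000/well, single-agent arm of the 6x6 matrix. Inhibitor was added 24 h after seeding, in a 6-point 2-fold series, duplicates, two independent experiments. After 72 h exposure, resazurin was added at 44 µM final for 3 h at 37 °C and fluorescence read at 590 nm. Viability normalized to 1 µM bortezomib and 0.5% DMSO controls.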

Series [10] relates to HD-MB03. Put plainly: Cytotoxicity against human HD-MB03 cells assessed as inhibition of cell growth at 5 uM incubated for 72 hrs by resazurin dye based analysis relative to control. It counts as functional. Put shortly:
as §1

Turning to `CC(C(=O)N1CCOCC1)N1C(=O)S/C(=C\c2cccc(O)c2O)C1=O` (racemic), in [1], the GI50 (as a rule, the concentration that inhibits growth by half) at 72 h is over 100 µM. Besides, the outcome in the series on HD-MB03 [2] was inactive. For the same molecule, the inhibition (in general, the change of the read-out against control, counted positive when it falls) at 1.25 µM is 47.7% in the series with HD-MB03 [3] and -11.8% in the series on HD-MB03 [9]. The inhibition at 2.5 µM in the series on HD-MB03 [4] was determined as 92%. In the series on HD-MB03 [5], the inhibition at 10 µM stood at 93.2%. In addition, the inhibition at 20 µM with HD-MB03 [6] was 75%; with HD-MB03 [7], 89.1%; in the series on HD-MB03 [8], 90.5%. The inhibition at 5 µM in the series with HD-MB03 [10] came to 3%.
